ChEMBL document CHEMBL1156819, “Structure-activity studies of urea, carbamate, and sulfonamide derivatives of acylfulvene” (J Med Chem, 2010)
Active and inactive are the calls of the source. The calls are words filed in the database; no cut-off is given here.

Assays:
MV522 = assay: In-vivo antitumor activity against human MV522 cells assessed as induction of tumor shrinkage in xenograft model at nontoxic dose; assay type: functional, cell-based
[1] = Cytotoxicity against human MV522 cells after 48 hrs by trypan blue exclusion assay; assay type: functional, cell-based; details: MV522, 48 h
Method in brief: (§1)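 Human MV522 lung adenocarcinoma (target) and 8392 B-cell lymphoma/leukemia (nontarget) lines. Compounds were made as 1 mg/mL stocks in cell-culture-grade DMSO and diluted in sterile 10% DMSO/PBS just before addition. Cells were exposed continuously for 48 h, and controls received equal DMSO/PBS vehicle. Cell survival was scored at 48 h by trypan blue exclusion.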

[2] = Selectivity index, ratio of IC50 for human 8392B cells to IC50 for human MV522 cells; assay type: functional
[3] = Cytotoxicity against human 8392B cells after 48 hrs by trypan blue exclusion assay; assay type: cell-based; method in brief: as §1

Row | Structure (SMILES) | Activity (MV522) | IC50 [1] | Ratio IC50 [2] | IC50 [3]
1 | CC1=C(CCCOC(=O)NCCO)C2=C(C)C3(CC3)[C@@](C)(O)C(=O)C2=C1 | Active | – | – | –
2 | CC1=C(CCCNS(C)(=O)=O)C2=C(C)C3(CC3)[C@@](C)(O)C(=O)C2=C1 | Active | 280 nM | >150 | 42000 nM
3 | CC1=C(CCCOC(=O)NCCCl)C2=C(C)C3(CC3)[C@@](C)(O)C(=O)C2=C1 | – | 57 nM | – | –
4 | CC1=C(CCCNC(=O)N2CCC(N3CCCCC3)CC2)C2=C(C)C3(CC3)[C@@](C)(O)C(=O)C2=C1 | – | – | – | 9000 nM
5 | CC1=C(CCCNS(=O)(=O)c2ccc(C)cc2)C2=C(C)C3(CC3)[C@@](C)(O)C(=O)C2=C1 | – | 580 nM | – | –
6 | CC1=C(CNS(C)(=O)=O)C2=C(C)C3(CC3)[C@@](C)(O)C(=O)C2=C1 | – | – | – | > 9300 nM
7 | CC1=C(CNS(N)(=O)=O)C2=C(C)C3(CC3)[C@@](C)(O)C(=O)C2=C1 | – | 300 nM | >31 | > 9300 nM
8 | CC1=C(CCCNS(N)(=O)=O)C2=C(C)C3(CC3)[C@@](C)(O)C(=O)C2=C1 | Active | 76 nM | 710 | 54000 nM
9 | CC1=C(CCCNC(=O)NCCO)C2=C(C)C3(CC3)[C@@](C)(O)C(=O)C2=C1 | – | < 80 nM | >35 | > 2800 nM
10 | CC1=C(CCCOC(=O)N2CCCCC2)C2=C(C)C3(CC3)[C@@](C)(O)C(=O)C2=C1 | – | 1200 nM | 6 | 7100 nM
11 | CC1=C(CO)C2=C(C)C3(CC3)[C@@](C)(O)C(=O)C2=C1 [IROFULVEN] | – | 170 nM | – | 76 nM
12 | CC1=C(CNC(=O)NCCCl)C2=C(C)C3(CC3)[C@@](C)(O)C(=O)C2=C1 | – | – | – | > 8500 nM
13 | CONC(=O)NCC1=C(C)C=C2C(=O)[C@](C)(O)C3(CC3)C(C)=C21 | – | – | – | > 9400 nM
14 | CC1=C(CNC(=O)NCCO)C2=C(C)C3(CC3)[C@@](C)(O)C(=O)C2=C1 | – | 190 nM | >47 | > 9000 nM
15 | CC1=C(CNC(=O)NO)C2=C(C)C3(CC3)[C@@](C)(O)C(=O)C2=C1 | – | 190 nM | >51 | 9800 nM
16 | CC1=C(CCCOC(=O)N2CCOCC2)C2=C(C)C3(CC3)[C@@](C)(O)C(=O)C2=C1 | – | – | – | 62200 nM
17 | CC1=C(CCCNC(=O)NO)C2=C(C)C3(CC3)[C@@](C)(O)C(=O)C2=C1 | – | – | – | > 9000 nM
18 | CC1=C(CCCNS(=O)(=O)NO)C2=C(C)C3(CC3)[C@@](C)(O)C(=O)C2=C1 | – | 8 nM | 31 | 250 nM
